Assay results taken from ChEMBL document CHEMBL5625166, “Disulfide-incorporated lipid prodrugs of cidofovir: Synthesis, antiviral activity, and release mechanism” (Eur J Med Chem, 2023).

Tests used:
[1] = Therapeutic index, ratio of CC50 for human A549 cells to IC50 for AdV5 infected in human A549 cells; format: toxicity, cell-based; conditions: read-out: Ratio CC50/IC50
Human adenovirus 5 [2] = experiment: Antiviral activity against AdV5 infected in A549 cells assessed as reduction in cytopathic effect incubated for 72 hrs by neutral red based spectrophotometric analysis; format: functional, organism-based; conditions: Human mastadenovirus C, A549, 72 h
[3] = Cytotoxicity against African green monkey Vero cells incubated for 72 hrs by neutral red based spectrophotometric analysis; format: toxicity, cell-based; conditions: chlorocebus sabaeus
Procedure, shortened: (§1)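 Cells seeded at 3 × 10^4 cells/well and grown 24 h at 37 °C, 5% CO2. Two-fold compound dilutions starting at 200.0 μM applied for 72 h. Neutral red (40 μg/mL) added for 4 h, cells washed and destained in ethanol/acetic acid. OD read at 540 nm against cell-free blanks. CC50 from triplicates.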

[4] = Therapeutic index, ratio of CC50 for human A549 cells to IC50 for VAVC infected in human A549 cells; format: toxicity, cell-based; conditions: read-out: Ratio CC50/IC50
[5] = Therapeutic index, ratio of CC50 for African green monkey Vero cells to IC50 for VAVC infected in african green monkey Vero cells; format: toxicity; conditions: read-out: Ratio CC50/IC50
Vaccinia virus [6] = experiment: Antiviral activity against VACV infected in Vero cells assessed as reduction in cytopathic effect incubated for 96 hrs by neutral red based spectrophotometric analysis; format: functional, organism-based; conditions: Orthopoxvirus vaccinia
Vaccinia virus [7] = experiment: Antiviral activity against VACV infected in A549 cells assessed as reduction in cytopathic effect incubated for 96 hrs by neutral red based spectrophotometric analysis; format: functional, organism-based; conditions: Orthopoxvirus vaccinia, A549, 96 h
A549 = experiment: Cytotoxicity against human A549 cells incubated for 72 hrs by neutral red based spectrophotometric analysis; format: toxicity, cell-based; conditions: a549, 72 h; procedure, shortened: as §1
[8] = Stability of the compound in phosphate buffer at pH 7.4 assessed as compound remaining measured upto 400 mins in presence of GSH by HPLC method; format: physicochemical; conditions: for Stability: buffer, pH 7.4, 6.667 h; for remaining at 6.667 h: phosphate buffer with GSH, pH 7.4, read-out: Stability
Lipid bilayer = experiment: Induction of micelles formation in PBS at pH 7.4 by TEM analysis; format: physicochemical; conditions: buffer
Procedure, shortened: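 Conjugates at 50.0 μM in pH 7.4 phosphate buffer, imaged by transmission electron microscopy for micelle formation.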

[9] = Stability in SGF assessed as remaining compound after 120 mins; format: ADME; conditions: read-out: Stability
Procedure, shortened: (§2)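 Incubated in simulated gastric fluid at 37 °C, remaining compound measured at 120 min.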

[10] = Stability in human plasma assessed as half life; format: ADME, cell-free
Procedure, shortened: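 Incubated in pooled human plasma at 37 °C, half-life determined.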

[11] = Stability of the compound in SIF assessed as remaining compound after 360 mins; format: ADME; conditions: read-out: Stability
Procedure, shortened: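 Incubated in simulated intestinal fluid at 37 °C, remaining compound measured at 360 min.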

[12] = Stability of the compound in SGF after 120 mins; format: ADME; conditions: simulated gi fluid, 2 h; procedure, shortened: as §2
[13] = Stability of the compound in phosphate buffer at pH 7.4 assessed as compound remaining measured after 360 mins in presence of GSH by HPLC method; format: physicochemical; conditions: phosphate buffer with GSH, read-out: Stability
Procedure, shortened: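 Conjugate incubated with 20 mM GSH in pH 7.4 phosphate buffer at 37 °C. Percent remaining monitored by HPLC over time, up to 360 min.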

Human adenovirus 5 [14] = experiment: Potency index, ratio of BCV IC50 to test compound IC50 for antiviral activity against AdV5 infected in A549 cells assessed as reduction in cytopathic effect incubated for 72 hrs by neutral red based spectrophotometric analysis; format: functional
[15] = Stability of the compound in PBS at pH 7.4 assessed as micelles formation after 4 hrs in presence of GSH by TEM analysis; format: physicochemical; conditions: buffer, pH 7.4, 4 h
Procedure, shortened: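 Micelles in pH 7.4 phosphate buffer re-imaged by TEM after 4 h incubation with GSH.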

Compound | selectivity ratio [1] | IC50 (Human adenovirus 5 [2]) [µM] | CC50 [3] [µM] | selectivity ratio [4] | selectivity ratio [5] | IC50 (Vaccinia virus [6]) [µM] | IC50 (Vaccinia virus [7]) [µM] | CC50 (A549) [µM] | Stability [8] | Activity (Lipid bilayer) | remaining at 6.667 h [8] [%] | remaining at 2 h [9] [%] | t1/2 [10] [h] | remaining at 6 h [11] [%] | Stability [12] | remaining at 6 h [13] [%] | Ratio IC50 (Human adenovirus 5 [14]) | Stability [15]
CCCCCCCCCCCCSSCCCOP(=O)(O)CO[C@H](CO)Cn1ccc(N)nc1=O | 37.7 | 1.26 | 33.3 | 23.5 | 5.09 | 6.54 | 2.02 | 47.6 |  |  |  |  |  |  |  |  |  | 
CCCCCCCCCCCCCCSSCCCCCCOP(=O)(O)CO[C@H](CO)Cn1ccc(N)nc1=O.N | 295 | 0.274 | 8.56 | 136 | 15.6 | 0.549 | 0.593 | 80.8 | Stable | Active |  |  |  |  |  |  |  | 
CCCCCCCCCCSSCCOP(=O)(O)CO[C@H](CO)Cn1ccc(N)nc1=O | 5.2 | 12.5 | 81.3 | 10.4 | 32.7 | 2.49 | 6.27 | 65.2 |  |  |  |  |  |  |  |  |  | 
CCCCCCCCCCCCSSCCCCOP(=O)(O)CO[C@H](CO)Cn1ccc(N)nc1=O | 317 | 0.255 | 35 | 76.8 | 40.6 | 0.861 | 1.05 | 80.6 |  |  |  |  |  |  |  |  |  | 
CCCCCCCCCCCCCCCCCCSSCCCOP(=O)(O)CO[C@H](CO)Cn1ccc(N)nc1=O | 17.3 | 1.86 | 9.87 | 44.6 | 22.7 | 0.436 | 0.724 | 32.3 |  |  |  |  |  |  |  |  |  | 
CCCCCCCCSSCCCCCCOP(=O)(O)CO[C@H](CO)Cn1ccc(N)nc1=O |  |  | > 200 | > 4 | > 4.05 | 49.3 | > 50 | > 200 |  |  |  |  |  |  |  |  |  | 
CCCCCCCCCCSSCCCCCCOP(=O)(O)CO[C@H](CO)Cn1ccc(N)nc1=O | 83.9 | 2.31 | 115 | 45.2 | 18.4 | 6.27 | 4.29 | 194 |  |  |  |  |  |  |  |  |  | 
CCCCCCCCCCCCCCCCSSCCOP(=O)(O)CO[C@H](CO)Cn1ccc(N)nc1=O.N | 55.2 | 0.157 | 2.58 | 96.1 | 37.7 | 0.068 | 0.09 | 8.69 |  | Active | 81 | 68 | 3.237 | > 90 |  |  |  | 
CCCCCCCCCCSSCCCOP(=O)(O)CO[C@H](CO)Cn1ccc(N)nc1=O |  |  | 182 | 5.91 | 5.77 | 31.5 | 22 | 130 |  |  |  |  |  |  |  |  |  | 
CCCCCCCCCCCCSSCCCCCCOP(=O)(O)CO[C@H](CO)Cn1ccc(N)nc1=O.N | 725 | 0.185 | 15.2 | 160 | 17.8 | 0.854 | 0.838 | 134 |  |  |  |  | 4.45 | > 90 | Stable |  |  | 
CCCCCCCCCCSSCCCCOP(=O)(O)CO[C@H](CO)Cn1ccc(N)nc1=O |  |  | 95.8 | 3.55 | 2.36 | 40.6 | 45.7 | 162 |  |  |  |  |  |  |  |  |  | 
CCCCCCCCCCCCCCSSCCOP(=O)(O)CO[C@H](CO)Cn1ccc(N)nc1=O.N | 93.7 | 0.157 | 6.53 | 186 | 68 | 0.096 | 0.079 | 14.7 |  | Active |  | 77 | 2.144 | > 90 |  | 13 |  | 
CCCCCCCCCCCCSSCCOP(=O)(O)CO[C@H](CO)Cn1ccc(N)nc1=O | 59.1 | 0.795 | 14.3 | 216 | 39.2 | 0.365 | 0.217 | 47 |  |  |  |  |  |  |  |  |  | 
CCCCCCCCCCCCCCCCSSCCCCOP(=O)(O)CO[C@H](CO)Cn1ccc(N)nc1=O.N | 232 | 0.134 | 12.5 | 18.8 | 41 | 0.304 | 1.65 | 31 |  | Active |  |  | 4.375 | > 90 | Stable |  | 2 | 
CCCCCCCCCCCCCCCCSSCCCOP(=O)(O)CO[C@H](CO)Cn1ccc(N)nc1=O | 156 | 0.3 | 12.7 | 116 | 46.3 | 0.274 | 0.401 | 46.7 |  |  |  |  |  |  |  |  |  | 
CCCCCCCCCCCCCCCCCCSSCCOP(=O)(O)CO[C@H](CO)Cn1ccc(N)nc1=O.N | 73.1 | 0.193 | 4.9 | 136 | 34.8 | 0.141 | 0.104 | 14.1 |  | Active | 93 |  |  |  |  |  |  | Stable
CCCCCCCCCCCCCCCCOCCCOP(=O)(O)CO[C@H](CO)Cn1ccc(N)nc1=O [BRINCIDOFOVIR] | 81.8 | 0.245 | 13.9 | 67 | 70.7 | 0.196 | 0.3 | 20.1 |  |  |  | 43 | > 24 | > 90 |  |  |  | 
CCCCCCCCCCCCCCSSCCCCOP(=O)(O)CO[C@H](CO)Cn1ccc(N)nc1=O.N | 115 | 0.384 | 18.1 | 74 | 35 | 0.517 | 0.599 | 44.3 | Stable |  |  |  |  |  |  |  |  | 
CCCCCCCCCCCCCCSSCCCOP(=O)(O)CO[C@H](CO)Cn1ccc(N)nc1=O.N | 92.6 | 0.548 | 13.9 | 227 | 49.3 | 0.283 | 0.223 | 50.7 | Stable |  |  |  |  |  |  |  |  | 
